Series [1] addresses recombinant human MMP-8 catalytic domain (Homo sapiens, UniProt P22894). Nature of the series: Recombinant MMP fluorescent assay, MMP-8. The class given is biochemical. The settings on record: read-out: IC50 MMP-8; 1 hour preincubation at 37°C.
In series [2] the test system is isolated stunned rat hearts. Nature of the series: Langendorff isolated perfused rat heart, stunning. Conditions: for Improvement in RPP versus controls: at 30-minute reperfusion; for Coronary flow rates versus controls: during reperfusion; for cTnI release versus controls: after ischemia.
Series [3] deals with recombinant human MMP-9 catalytic domain (Homo sapiens, UniProt P14780). Nature of the series: Recombinant MMP fluorescent assay, MMP-9. It counts as biochemical. The settings on record: read-out: IC50 MMP-9; 1 hour preincubation at 37°C.
recombinant human MMP-9 catalytic domain, sequence (P14780 107-444 limits assumed): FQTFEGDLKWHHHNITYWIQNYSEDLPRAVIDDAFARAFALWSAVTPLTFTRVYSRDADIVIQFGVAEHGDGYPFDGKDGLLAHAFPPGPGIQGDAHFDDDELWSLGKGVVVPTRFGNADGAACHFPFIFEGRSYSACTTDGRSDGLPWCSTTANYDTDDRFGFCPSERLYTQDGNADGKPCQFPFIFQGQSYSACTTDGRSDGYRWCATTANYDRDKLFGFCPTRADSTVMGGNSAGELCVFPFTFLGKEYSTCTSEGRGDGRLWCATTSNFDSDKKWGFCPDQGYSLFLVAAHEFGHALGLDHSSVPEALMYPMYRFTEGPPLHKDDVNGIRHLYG
The target in series [4] is recombinant human MMP-2 catalytic domain (Homo sapiens, UniProt P08253). Nature of the series: Recombinant MMP fluorescent assay, MMP-2. The settings on record: read-out: IC50 MMP-2; 1 hour preincubation at 37°C. It counts as biochemical.
recombinant human MMP-2 catalytic domain, sequence (P08253 110-446 limits assumed): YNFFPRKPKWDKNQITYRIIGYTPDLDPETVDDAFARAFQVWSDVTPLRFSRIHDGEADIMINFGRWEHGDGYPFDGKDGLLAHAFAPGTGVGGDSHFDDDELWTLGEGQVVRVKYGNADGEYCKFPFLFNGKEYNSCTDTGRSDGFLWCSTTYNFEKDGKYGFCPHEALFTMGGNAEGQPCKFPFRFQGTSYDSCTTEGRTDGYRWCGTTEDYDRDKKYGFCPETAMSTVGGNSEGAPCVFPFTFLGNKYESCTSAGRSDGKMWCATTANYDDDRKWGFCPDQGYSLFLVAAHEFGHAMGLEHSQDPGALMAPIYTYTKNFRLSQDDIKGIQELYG
In series [5] the target is T1, recombinant human MMP-7 catalytic domain (Homo sapiens, UniProt P09237).
T1 sequence (P09237 95-267): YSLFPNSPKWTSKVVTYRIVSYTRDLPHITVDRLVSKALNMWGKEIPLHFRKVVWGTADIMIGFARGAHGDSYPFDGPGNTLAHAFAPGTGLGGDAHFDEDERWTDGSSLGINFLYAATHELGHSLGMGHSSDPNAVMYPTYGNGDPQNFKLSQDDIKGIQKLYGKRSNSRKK
The series can be described thus: Recombinant MMP fluorescent assay, MMP-7. It counts as biochemical. A digest of the protocol: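 Kit-based fluorogenic substrate assay. Test compound was dissolved in DMSO, with 0.005% final DMSO in buffer (50 mM HEPES, 10 mM CaCl2, 0.05% Brij-35, pH 7.5). Substrate was added to start the reaction. Fluorescence (ex 335/em 405 nm) was read every 60 s for 30 min, with 1 s shaking between reads. Rates came from linear kinetic regions; IC50 from activity versus log[inhibitor]. o-Phenanthroline confirmed MMP-dependent cleavage.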

The target in series [6] is recombinant human MMP-12 catalytic domain (Homo sapiens, UniProt P39900). Nature of the series: Recombinant MMP fluorescent assay, MMP-12. The class given is biochemical.
recombinant human MMP-12 catalytic domain, sequence (P39900 106-263 limits assumed): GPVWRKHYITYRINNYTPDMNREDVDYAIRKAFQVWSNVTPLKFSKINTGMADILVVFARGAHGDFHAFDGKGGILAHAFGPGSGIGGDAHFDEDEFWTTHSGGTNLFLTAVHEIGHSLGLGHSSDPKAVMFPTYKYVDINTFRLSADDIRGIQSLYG
Series [7] deals with recombinant human MMP-3 catalytic domain (Homo sapiens, UniProt P08254). Nature of the series: Recombinant MMP fluorescent assay, MMP-3. It counts as biochemical. Conditions: read-out: IC50 MMP-3; 1 hour preincubation at 37°C.
recombinant human MMP-3 catalytic domain, sequence (P08254 100-272 limits assumed): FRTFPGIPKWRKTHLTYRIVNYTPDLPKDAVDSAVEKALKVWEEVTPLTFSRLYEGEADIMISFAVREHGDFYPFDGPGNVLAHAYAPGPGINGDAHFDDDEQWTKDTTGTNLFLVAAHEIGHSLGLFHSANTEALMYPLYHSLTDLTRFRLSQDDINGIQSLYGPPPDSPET
Series [8] deals with cocultured neonatal rat cardiac fibroblasts/myocytes. Nature of the series: MTT cell viability assay. It counts as cell-based. Conditions: 24 hours incubation. In general terms: Tetrazolium dyes change colour on reduction, which living cells bring about.
For series [9], the target named is T2, recombinant human MMP-1 catalytic domain (Homo sapiens, UniProt P03956).
T2 sequence (P03956 100-269 limits assumed): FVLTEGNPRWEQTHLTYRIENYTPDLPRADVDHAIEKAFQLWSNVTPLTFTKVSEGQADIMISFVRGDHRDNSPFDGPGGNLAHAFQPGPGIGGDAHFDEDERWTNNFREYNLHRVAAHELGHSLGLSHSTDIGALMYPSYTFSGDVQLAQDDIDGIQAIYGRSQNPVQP
Nature of the series: Recombinant MMP fluorescent assay, MMP-1. Conditions: read-out: IC50 MMP-1; 1 hour preincubation at 37°C. The class given is biochemical.

The test system of series [10] is isolated infarcted rat hearts. Nature of the series: Langendorff isolated perfused rat heart, infarction. Conditions: 5 μM.
For series [11], the target named is recombinant human MMP-13 catalytic domain (Homo sapiens, UniProt P45452). The series can be described thus: Recombinant MMP fluorescent assay, MMP-13. Conditions: read-out: IC50 MMP-13; 1 hour preincubation at 37°C. It counts as biochemical.
Setting [12] is: read-out: IC50 MMP-7, 1 hour preincubation at 37°C.
The mark [13] stands for this setting: read-out: IC50 MMP-12, 1 hour preincubation at 37°C.

Read-outs that look alike come from different tables or passages of the source.

As usually defined, the IC50 is the concentration that gives 50% inhibition.

recombinant human MMP-8 catalytic domain, sequence (P22894 100-262 limits assumed): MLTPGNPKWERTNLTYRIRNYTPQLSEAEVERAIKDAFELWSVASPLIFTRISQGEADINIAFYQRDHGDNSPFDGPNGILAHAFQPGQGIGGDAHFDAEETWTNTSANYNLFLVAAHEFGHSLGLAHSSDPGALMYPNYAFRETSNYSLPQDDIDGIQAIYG

Turning to `O=C(NCc1ccc(-c2ccccc2)cc1)c1cccc(=O)n1O` [1,2-HOPO-2], the IC50 in series [1] was 0.086 µM; in series [3], 27.1 µM; in series [4], 0.92 µM; in [5] (setting [12]), over 50 µM; in series [6] (setting [13]), 0.018 µM; in [7], 0.56 µM. Besides, the IC50 is over 50 µM in series [9] and 4.1 µM in series [11]. The “Peak systolic pressure (PSP)” value in [2] (5 μM, data not shown) was “significant rise in PSP”. Moreover, the “Reduction in myocardial edema versus controls” value in series [2] (5 μM, stunned hearts) is reported as ~ 10%. Besides, the “Collagen damage (opalation)” value in series [2] (5 μM, stunned hearts (20-minute GNFI), controls 1.49 ± 1.0) is 1.45 ± 0.89 AFU. The “Improvement in RPP versus controls” value in series [2] (5 μM, stunned hearts) is ~ 23%. In addition, the “Coronary flow rates versus controls” value in series [2] (5 μM, stunned hearts) is “higher coronary flow rates versus controls”; in series [10] (conditions of infarction, data not shown) it was “higher coronary flow rates versus controls”. Further, the “Reduction in ventricular wet weight versus controls” value in series [2] (5 μM, stunned hearts, end of reperfusion) is recorded as ~ 15%. In addition, in [2] (5 μM, stunned hearts, end of reperfusion, controls 820 ± 72), the Ventricular wet weight turned out to be 700 ± 34 mg. Further, the “Wet to dry weight ratio (edema)” value in series [2] (5 μM, stunned hearts, controls 5.4 ± 0.21) worked out at 4.9 ± 0.02. The “Reduction of muscle damage” value in series [2] (abstract, troponin I) is ~ 25%. Also, the “Improvement in coronary flow rates” value in series [2] (abstract, versus controls) is given as ~ 22%. In [2] (stunned hearts), the “cTnI release versus controls” value was “significant reductions in cTnI release versus controls”. In addition, in series [8] (0.01-1000 μM tested), the “Concentration without compromise of cell viability (lack of cytotoxicity)” value was under 10 µM. Further, the “Reduction of collagen degradation versus controls” value in series [10] (30-minute global ischemia (infarction), opalation) is recorded as ~ 60%. Besides, the “Collagen degradation (opalation)” value in [10] (30-minute global ischemia (infarction), controls 1.53 ± 0.66) stood at 0.56 ± 0.29 AFU. In addition, the “Troponin I release” value in series [10] (30-minute global ischemia, data not shown) is listed as “significantly reduced troponin I release”. Further, the “Improved recovery in RPP versus controls” value in [10] (infarcted hearts, at 30-minute reperfusion) was ~ 17%. In addition, in [10] (infarcted hearts, at 30-minute reperfusion, controls 28%), the “RPP in treated hearts” value is reported as 45%.
As for `COc1ccc(S(=O)(=O)N(Cc2cccnc2)[C@@H](C(=O)NO)C(C)C)cc1` [CGS27023A], the “Improvement in RPP versus controls” value in [2] (5 μM, stunned hearts) is given as ~ 8%. Further, the “Coronary flow rates versus controls” value in series [2] (5 μM, stunned hearts) is on record as “did not improve coronary flow rates”. Further, the “cTnI release versus controls” value in [2] (stunned hearts) is listed as “no significant changes in cTnI release”. In addition, the IC50 in [5] (IC50 MMP-7, 1 hour preincubation at 37°C) is 0.5 µM; in [6] (IC50 MMP-12, 1 hour preincubation at 37°C), under 0.05 µM; in [6] (IC50 MMP-12, as stated in discussion text) it was at most 0.05 µM.
As to `CC(C)[C@H](NS(=O)(=O)c1ccc(-c2ccc(Br)cc2)cc1)C(=O)O` [PD166793, reference compound], the half-inhibitory concentration (IC50) is under 0.05 µM in [1], 3 µM in series [3], 3 µM in [5] (setting [12]) and under 0.05 µM in series [6] (setting [13]). Besides, in [2] (5 μM, stunned hearts), the “Improvement in RPP versus controls” value is recorded as ~ 8%. In addition, the “Coronary flow rates versus controls” value in [2] (5 μM, stunned hearts) is listed as “did not improve coronary flow rates”. Also, in series [2] (stunned hearts), the “cTnI release versus controls” value was “no significant changes in cTnI release”. Moreover, the “Concentration with loss of cell viability” value in series [8] was “greater than 10 μM”.

These data come from article PMC2835692 (Journal of cardiovascular pharmacology, 2009).
